According to ChEMBL document CHEMBL5532695, “4-Trifluoromethyl bithiazoles as broad-spectrum antimicrobial agents for virus-related bacterial infections or co-infections” (RSC Med Chem, 2024):

How the values were obtained:
Pseudomonas aeruginosa = assay: Synergistic antibacterial activity against Pseudomonas aeruginosa ATCC 27853 incubated for 18 to 24 hrs in presence of colistin by broth microdilution method; format: functional; settings: time 18-24 hrs
Streptococcus pyogenes [1] = assay: Antibacterial activity against Streptococcus pyogenes ATCC 12344 assessed as reduction in microbial growth measured after 18 hrs by CLSI based broth microdilution method; format: functional
Outline: (§1)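 MIC by CLSI broth microdilution in Mueller–Hinton medium, triplicate. Inoculum 5 × 10^4 CFU per well. Compounds taken up in DMSO (50 mg mL−1 stock) and diluted in medium. Read after 18 h at 35 ± 2 °C.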

Enterococcus faecalis [2] = assay: Antibacterial activity against Enterococcus faecalis ATCC 29212 assessed as reduction in microbial growth measured after 18 hrs by CLSI based broth microdilution method; format: functional; outline: as §1
Zika virus [3] = assay: microbe, parasite or virus in culture; settings: Vero C1008, 72 h
rhinovirus A16 [4] = assay: microbe, parasite or virus in culture; settings: Rhinovirus A, HeLa, 48 h
[5] = Cytotoxicity against african green monkey Vero E6 cells assessed as reduction in cell viability by MTT assay; format: toxicity, cell-based; settings: chlorocebus sabaeus, Vero E6 cells (Vero C1008)
Outline: (§2)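 MTT viability on HeLa or VeroE6 cells, run in parallel with the antiviral assays. CC50 from variable-slope sigmoidal dose–response regression.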

enterovirus D68 [6] = assay: microbe, parasite or virus in culture; settings: Enterovirus D, HeLa, 48 h
Bacillus subtilis [7] = assay: Antibacterial activity against Bacillus subtilis ATCC 6633 assessed as reduction in microbial growth measured after 18 hrs by CLSI based broth microdilution method; format: functional; outline: as §1
Klebsiella pneumoniae = assay: Synergistic antibacterial activity against Klebsiella pneumoniae ATCC 13833 incubated for 18 to 24 hrs in presence of colistin by broth microdilution method; format: functional; settings: time 18-24 hrs
Escherichia coli = assay: Synergistic antibacterial activity against Escherichia coli CCUGT incubated for 18 to 24 hrs in presence of colistin by broth microdilution method; format: functional; settings: time 18-24 hrs
Staphylococcus aureus [8] = assay: Antibacterial activity against Staphylococcus aureus ATCC 25923 assessed as reduction in microbial growth measured after 18 hrs by CLSI based broth microdilution method; format: functional; outline: as §1
[9] = molecular target: Phosphatidylinositol 4-kinase beta (Homo sapiens, UniProt Q9UBF8); assay: Inhibition of recombinant full length his tagged PI4KB (unknown origin) incubated for 10 mins in presence of ATP by ADP-glo kinase assay
Chain of Phosphatidylinositol 4-kinase beta (Q9UBF8 whole entry): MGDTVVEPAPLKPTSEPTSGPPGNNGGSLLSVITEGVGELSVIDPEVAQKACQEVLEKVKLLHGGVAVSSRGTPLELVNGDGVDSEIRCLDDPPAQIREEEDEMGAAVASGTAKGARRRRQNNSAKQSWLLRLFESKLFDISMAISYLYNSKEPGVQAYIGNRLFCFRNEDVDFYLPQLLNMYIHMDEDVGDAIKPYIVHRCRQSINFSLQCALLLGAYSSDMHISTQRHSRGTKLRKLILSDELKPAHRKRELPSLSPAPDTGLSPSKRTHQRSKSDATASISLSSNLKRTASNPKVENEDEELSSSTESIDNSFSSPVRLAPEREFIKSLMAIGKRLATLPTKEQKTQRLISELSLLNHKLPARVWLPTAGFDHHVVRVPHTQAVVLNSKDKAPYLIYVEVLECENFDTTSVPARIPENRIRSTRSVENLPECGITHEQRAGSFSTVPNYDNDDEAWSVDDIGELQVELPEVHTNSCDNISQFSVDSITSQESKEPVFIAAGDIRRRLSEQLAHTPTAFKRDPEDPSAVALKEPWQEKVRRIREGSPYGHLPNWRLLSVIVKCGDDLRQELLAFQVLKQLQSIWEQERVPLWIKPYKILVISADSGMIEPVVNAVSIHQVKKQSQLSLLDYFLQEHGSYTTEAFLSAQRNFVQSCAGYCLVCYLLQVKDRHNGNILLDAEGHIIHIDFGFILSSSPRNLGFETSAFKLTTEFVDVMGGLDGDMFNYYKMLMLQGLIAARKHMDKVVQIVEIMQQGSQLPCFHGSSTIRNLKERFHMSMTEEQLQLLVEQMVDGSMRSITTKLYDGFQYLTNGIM

Acinetobacter baumannii = assay: Synergistic antibacterial activity against Acinetobacter baumannii ATCC 17978 incubated for 18 to 24 hrs in presence of colistin by broth microdilution method; format: functional; settings: time 18-24 hrs
[10] = Cytotoxicity against human HeLa cells assessed as reduction in cell viability by MTT assay; format: toxicity, cell-based; outline: as §2
Zika virus [11] = settings: vero e6
rhinovirus A16 [12] = settings: hela
enterovirus D68 [13] = settings: hela
Bacillus subtilis [14] = assay: Bactericidal activity against Bacillus subtilis ATCC 6633 assessed as reduction in microbial growth measured after 18 hrs by CLSI based broth microdilution method; format: functional
Outline: (§3)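 MBC by CLSI broth microdilution in Mueller–Hinton medium, triplicate. Inoculum 5 × 10^4 CFU per well. Read after 18 h at 35 ± 2 °C.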

Staphylococcus warneri [15] = assay: Antibacterial activity against oxacillin-resistant Staphylococcus warneri SI-5/2011 assessed as reduction in microbial growth measured after 18 hrs by CLSI based broth microdilution method; format: functional
Outline: (§4)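 Gram-positive clinical isolates; compounds dissolved in DMSO (50 mg mL−1 stock) and diluted in medium; MIC by CLSI broth microdilution in Mueller–Hinton medium, inoculum 5 × 10^4 CFU per well, read after 18 h at 35 ± 2 °C; triplicate.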

Enterococcus faecium [16] = assay: Bactericidal activity against Vancomycin/teicoplanin resistant Enterococcus faecium SI-759 assessed as reduction in microbial growth measured after 18 hrs by CLSI based broth microdilution method; format: functional
Enterococcus faecium [17] = assay: Bactericidal activity against Vancomycin resistant Enterococcus faecium SI-1831 assessed as reduction in microbial growth measured after 18 hrs by CLSI based broth microdilution method; format: functional
Enterococcus faecalis [18] = assay: Bactericidal activity against Enterococcus faecalis ATCC 29212 assessed as reduction in microbial growth measured after 18 hrs by CLSI based broth microdilution method; format: functional; outline: as §3
[19] = test system: Staphylococcus haemolyticus; assay: Antibacterial activity against oxacillin-resistant Staphylococcus haemolyticus SI-6/2011 assessed as reduction in microbial growth measured after 18 hrs by CLSI based broth microdilution method; format: functional; outline: as §4
[20] = test system: Staphylococcus epidermidis; assay: Bactericidal activity against linezolid-resistant Staphylococcus epidermidis SI-1266 assessed as reduction in microbial growth measured after 18 hrs by CLSI based broth microdilution method; format: functional
Staphylococcus aureus [21] = assay: Bactericidal activity against methicillin-resistant Staphylococcus aureus ATCC 43300 assessed as reduction in microbial growth measured after 18 hrs by CLSI based broth microdilution method; format: functional
Streptococcus pyogenes [22] = assay: Bactericidal activity against Streptococcus pyogenes ATCC 12344 assessed as reduction in microbial growth measured after 18 hrs by CLSI based broth microdilution method; format: functional; outline: as §3
Enterococcus faecium [23] = assay: Antibacterial activity against Vancomycin resistant Enterococcus faecium SI-3856B assessed as reduction in microbial growth measured after 18 hrs by CLSI based broth microdilution method; format: functional; outline: as §4
Staphylococcus aureus [24] = assay: Antibacterial activity against methicillin-resistant Staphylococcus aureus ATCC 43300 assessed as reduction in microbial growth measured after 18 hrs by CLSI based broth microdilution method; format: functional; outline: as §4
[25] = test system: Staphylococcus haemolyticus; assay: Bactericidal activity against oxacillin-resistant Staphylococcus haemolyticus SI-6/2011 assessed as reduction in microbial growth measured after 18 hrs by CLSI based broth microdilution method; format: functional
Enterococcus faecium [26] = assay: Antibacterial activity against Vancomycin/teicoplanin resistant Enterococcus faecium SI-759 assessed as reduction in microbial growth measured after 18 hrs by CLSI based broth microdilution method; format: functional; outline: as §4
Enterococcus faecium [27] = assay: Antibacterial activity against Vancomycin resistant Enterococcus faecium SI-1831 assessed as reduction in microbial growth measured after 18 hrs by CLSI based broth microdilution method; format: functional; outline: as §4
[28] = test system: Staphylococcus epidermidis; assay: Antibacterial activity against linezolid-resistant Staphylococcus epidermidis SI-1266 assessed as reduction in microbial growth measured after 18 hrs by CLSI based broth microdilution method; format: functional; outline: as §4
Staphylococcus warneri [29] = assay: Bactericidal activity against oxacillin-resistant Staphylococcus warneri SI-5/2011 assessed as reduction in microbial growth measured after 18 hrs by CLSI based broth microdilution method; format: functional
Enterococcus faecium [30] = assay: Bactericidal activity against Vancomycin resistant Enterococcus faecium SI-3856B assessed as reduction in microbial growth measured after 18 hrs by CLSI based broth microdilution method; format: functional

Row | MIC (Streptococcus pyogenes [1]) | MIC (Enterococcus faecalis [2]) | IC50 (rhinovirus A16 [4]) | IC50 (enterovirus D68 [6]) | MIC (Bacillus subtilis [7]) | MIC (Staphylococcus aureus [8]) | IC50 [9] | IC50 (Zika virus [11]) | SMILES | MAC (Pseudomonas aeruginosa) | CC50 [5] | MAC (Klebsiella pneumoniae) | MAC (Escherichia coli) | MAC (Acinetobacter baumannii) | CC50 [10] | IC50 (rhinovirus A16 [12]) | IC50 (enterovirus D68 [13]) | other results
1 | > 32 µg/mL | > 32 µg/mL | 10.4 µM | 5.74 µM | > 32 µg/mL | > 32 µg/mL | Not Active | – | CC(C)(C)C(=O)Nc1nc(C(F)(F)F)c(-c2c[nH]c(Nc3cccc(C(F)(F)F)c3)n2)s1 | >64 µg/mL | > 50 µM | >64 µg/mL | 32 µg/mL | 16 µg/mL | > 50 µM | – | – | IC50 (Zika virus [3]): 8.52 µM
2 | > 32 µg/mL | > 32 µg/mL | – | 12.3 µM | > 32 µg/mL | > 32 µg/mL | Not Active | Not Active | CC(C)(C)C(=O)Nc1nc(C(F)(F)F)c(-c2csc(Nc3cc(C(=O)O)cc(C(=O)O)c3)n2)s1 | >64 µg/mL | > 50 µM | >64 µg/mL | >64 µg/mL | >64 µg/mL | > 50 µM | Not Active | – | –
3 | > 32 µg/mL | > 32 µg/mL | 2.44 µM | – | > 32 µg/mL | > 32 µg/mL | Not Active | Not Active | COC(=O)c1cc(Nc2nc(-c3sc(NC(=O)c4ccccc4)nc3C(F)(F)F)cs2)cc(C(F)(F)F)c1 | >64 µg/mL | > 50 µM | >64 µg/mL | >64 µg/mL | >64 µg/mL | 22.9 µM | – | Not Active | –

Row | SMILES | MIC (Streptococcus pyogenes [1]) | MIC (Enterococcus faecalis [2]) | IC50 (rhinovirus A16 [4]) | IC50 (enterovirus D68 [6]) | MIC (Bacillus subtilis [7]) | MIC (Staphylococcus aureus [8]) | IC50 [9] | IC50 (Zika virus [11]) | MAC (Pseudomonas aeruginosa) | CC50 [5] | MAC (Klebsiella pneumoniae) | MAC (Escherichia coli) | MAC (Acinetobacter baumannii) | CC50 [10] | IC50 (rhinovirus A16 [12]) | IC50 (enterovirus D68 [13]) | other results
4 | O=C(O)c1cc(Nc2nc(-c3sc(NC(=O)c4ccccc4)nc3C(F)(F)F)cs2)cc(C(F)(F)F)c1 | 2 µg/mL | 2 µg/mL | – | – | 4 µg/mL | > 32 µg/mL | – | Not Active | >64 µg/mL | > 50 µM | >64 µg/mL | >64 µg/mL | >64 µg/mL | > 50 µM | Not Active | Not Active | MBC (Bacillus subtilis [14]): 32 µg/mL; MIC (Staphylococcus warneri [15]): > 64 µg/mL; MBC (Enterococcus faecium [16]): > 64 µg/mL; MBC (Enterococcus faecium [17]): > 64 µg/mL; MBC (Enterococcus faecalis [18]): > 32 µg/mL; MIC [19]: 32 µg/mL; MBC [20]: > 64 µg/mL; MBC (Staphylococcus aureus [21]): > 64 µg/mL; MBC (Streptococcus pyogenes [22]): > 32 µg/mL; MIC (Enterococcus faecium [23]): > 64 µg/mL; MIC (Staphylococcus aureus [24]): > 64 µg/mL; MBC [25]: > 64 µg/mL; MIC (Enterococcus faecium [26]): 64 µg/mL; MIC (Enterococcus faecium [27]): > 64 µg/mL; MIC [28]: 32 µg/mL; MBC (Staphylococcus warneri [29]): > 64 µg/mL; MBC (Enterococcus faecium [30]): > 64 µg/mL
